FXIa inh: blocks human coagulation factor XIa protease activity. P03951. inhibition, % at 5 µM. purified FXIa, Boc-Glu-Ala-Arg-AMC fluorogenic substrate. actives 0.14% (n = 220,000);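 active means inhibition of at least 40%; inactive means inhibition below 40%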;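 further: fluorescence of freed AMC excited at 355 nm; 0% = enzyme without compound and 100% = no enzyme blank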
STAT3 act: increases IL-6 driven STAT3 reporter signal | U3A cells, IL-6 STAT3-luciferase reporter, luminescence; 100% = signal with IL-6 EC80 alone | activation (% of control), % at 5.6 µM | actives 0.91% (n = 190,000) | AID 871;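 active means activation above the screen-wide mean of compound activation plus 3 SD, cut at about 130% in these data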;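 further: 0% = background luminescence of wells with medium and substrate only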
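Detection: reporter luminescence signal / Assay system: STAT1-lacking human U3A cells, STAT3 luciferase reporter / Incubation: compound pre-incubation 1 h before IL-6, then 6 h stimulation at 37 °C / Control set: IL-6-only high control / Read-out: % activation relative to IL-6 control / Probe or stimulus: Interleukin-6, 33 ng/mL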
FXIIa inh 1536: blocks human coagulation factor XIIa protease activity; inhibition, % at 5 µM; purified FXIIa, Boc-QGR-AMC fluorogenic substrate, 2 h; actives 0.3% (n = 220,000); in the data active means inhibition above about 40%;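 further: 0% = enzyme with no compound and 100% = blank without enzyme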
hK5 inh: inhibitors of human kallikrein 5; Q9Y337; recombinant hK5, fluorogenic AMC substrate cleavage; inhibition, % at 5 µM; actives 0.59% (n = 210,000);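 active means inhibition of 40% or more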;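 further: 0% = enzyme controls without compound and 100% = no-enzyme blanks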
AHR act: human AHR activation | P35869 | AHR-responsive luciferase reporter cells, luminescence | activation, % at 5 µM | actives 2.5% (n = 320,000) | AID 2796; in the data active means activation above about 47%;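 further: 0% = vehicle wells and 100% = reference agonist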
Thrombin inh: thrombin (human) inhibition. AID 1046. alpha-thrombin, Boc-VPR-AMC fluorogenic substrate cleavage. actives 0.26% (n = 220,000). P00734. inhibition, % at 5 µM;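 active means inhibition at or above 40%; inactive means inhibition below 40%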;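 further: 0% = enzyme with no compound and 100% = wells without enzyme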
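System: Human alpha-thrombin protein | Medium: pH 7.5 Tris (50 mM) with NaCl 150 mM, Tween 20 0.05% | Times: Enzyme reaction carried out at room temperature | Detection: AMC fluorescence, 355/460 nm | Evaluation: Percent inhibition scaled between no-compound controls and no-enzyme blanks | Benchmarks: Enzyme without compound as high, wells lacking enzyme as low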
* marks the source's active call; other numbers are inactive results; nt = no result given. Hits are enriched below; roughly 3.5% of the tested compounds scored in any of these assays.

SMILES	FXIa inh	STAT3 act	FXIIa inh 1536	hK5 inh	AHR act	Thrombin inh
COc1ccc(/C=N/NC(=O)c2[nH]c3ccc(Br)cc3c2-c2ccccc2)cc1	8	152*	2	2	29	2
O=C(NN1C(=O)c2ccccc2C1=O)c1ccncc1	0	86	7	3	8	-1
CN(C)c1ccc(NC(=S)c2ccc3ccccc3n2)cc1	nt	nt	nt	nt	48*	nt
Cc1ccc(CNC(=O)c2ccc3c(c2)NC(=O)C(N2CCOCC2)S3)cc1 (stereo unspecified)	1	133*	12	-2	0	-10
C=C(C)CN(CC)C(=O)CC1C(=O)NCCN1CC(C)(C)C (stereo unspecified)	4	nt	6	1	1	44*
Cc1cc(NS(=O)(=O)c2ccc(Nc3nc(-c4ccc(O)cc4)cs3)cc2)no1	3	98	15	-17	60*	-7
Cn1c(=O)c([N+](=O)[O-])c(-n2cnc3ccccc32)c2ccccc21	-2	nt	8	-2	18	-5
COC(=O)c1ccc(CC(=O)c2nc3ccccc3s2)cc1	2	106	6	-13	24	-15
N#Cc1c(NC(=O)c2ccc(Cn3cc(Br)cn3)o2)sc2c1CCCCCC2	-4	97	-1	-3	70*	4
Nc1sc(-c2ccccc2)n[n+]1Cc1cccc2cccnc12	3	nt	13	6	85*	3
N/C(=N\OC(=O)c1ccccc1Cl)c1ccccc1	4	99	8	-17	54*	-6
NC(=NC1CCCCC1)NS(=O)(=O)c1ccccc1	nt	nt	nt	nt	2	nt
C[C@H](CO)N1C[C@H](C)[C@@H](CN(C)S(=O)(=O)c2ccc(F)cc2)Oc2c(NS(=O)(=O)c3ccc(F)cc3)cccc2C1=O	nt	nt	nt	nt	-1	nt
COCCCNC1=C(Cl)C(=O)c2ccccc2C1=O	-4	nt	-1	-3	4	-6
Cc1ccc2nc(SCC(=O)c3ccc4c(c3)OCO4)[nH]c2c1	3	86	7	-16	57*	0
CCOc1ccccc1NC(=O)CSc1c(C)n[nH]c1C	8	102	15	-2	5	-3
CC(=O)N1CCn2c3c(c4cc(C)ccc42)CCCC31 (stereo unspecified)	2	85	5	3	35	-1
CC1Cc2ccccc2N1S(=O)(=O)c1cccc2nsnc12 (stereo unspecified)	19	100	43*	21	4	2
O=C(Nc1cccc2cccnc12)c1ccccc1Cl	nt	nt	nt	nt	8	nt
CCNC(=S)N(CCc1c(C)[nH]c2ccc(Cl)cc12)Cc1ccco1	-4	97	6	-1	47*	-16
COc1ccc(NC(=O)c2cc3c(=O)n4ccccc4nc3n2C)cc1OC	-1	80	12	2	-10	8
Cc1[nH]c2ccccc2c1CC(=O)O	7	133*	16	-12	17	4
O=C(NN=C1CCCC1)c1ccccc1OCc1ccc(Cl)cc1	52*	95	28	38	38	33
O=c1oc2ccccc2c(Nc2ccc3ccccc3c2)c1[N+](=O)[O-]	6	133*	13	-1	65*	5
Cc1cccc(C)c1NC(=O)N1CCC(C(=O)c2ccc(F)cc2)CC1	nt	nt	nt	nt	-1	nt
SMILES	FXIa inh	STAT3 act	FXIIa inh 1536	hK5 inh	AHR act	Thrombin inh
O=C(/C=C/Nc1cccc([N+](=O)[O-])c1)c1cccs1	19	146*	22	0	27	-2
CCOc1ccccc1NC(=O)NCc1ccccc1	-4	103	3	-9	14	5
O=C(O)C1Cc2[nH]cnc2C(c2cccc([N+](=O)[O-])c2)N1 (stereo unspecified)	0	106	13	3	7	-2
COc1cc(NC(=O)c2ccco2)c(OC)cc1NC(=O)Nc1cccc(Cl)c1	5	92	7	46*	-2	18
COc1cc(OC)cc(-c2cc(NC(C)=O)n[nH]2)c1	3	102	13	-5	46	1
C=CCNC(=S)/N=c1/ccccn1CC	0	nt	7	0	0	-6
O=C(CCc1c[nH]c2ccccc12)N/N=C/c1ccc2c(c1)OCO2	-4	97	2	-9	53*	3
CCCn1c(=O)c(C(=O)NNC(=O)Cc2ccccc2)c(O)c2ccccc21	nt	nt	nt	nt	0	nt
Cc1cc(NC(=O)CSc2ccc3nnc(-c4cccs4)n3n2)no1	-13	99	-2	-7	49*	-7
CN1CCN(S(=O)(=O)c2ccc(N(C)Cc3c(F)cccc3Cl)nc2)CC1	nt	nt	nt	nt	0	nt
O=[N+]([O-])c1cccc(-c2csc(N/N=C/c3cccc(O)c3)n2)c1	-5	97	1	-4	74*	-2
Oc1c(N=Nc2ccc(F)cc2)ccc2ccccc12	nt	nt	nt	nt	73*	nt
CCCCN1C(=O)C2(NNc3ccccc3O2)c2ccccc21 (stereo unspecified)	4	110	16	-4	69*	1
O=C(NCCCO)C(=O)Nc1cc2c3c(c1)CCN3C(=O)CC2	nt	nt	nt	nt	4	nt
COc1ccc(OC)c(S(=O)(=O)N2c3cc(F)ccc3CCC2C)c1 (stereo unspecified)	-2	108	7	4	3	-4
COc1ccccc1C(=O)c1nc2ccccc2n1C	nt	nt	nt	nt	62*	nt
COc1ccc(NC(=S)Nc2ccc(N)c([N+](=O)[O-])c2)cc1	-3	122	7	-3	62*	-1
Cc1cccc(COC(=O)C(Cc2ccccc2)NC(N)=O)c1 (stereo unspecified)	nt	nt	nt	nt	0	nt
OCCCn1c(CCNc2nc(-c3ccc(Cl)cc3)cs2)nc2cc(C(F)(F)F)ccc21	nt	nt	nt	nt	41	nt
CC1=C(C)CC(C(=O)Nc2nc(-c3ccc(F)cc3)c(C)s2)C(C(=O)O)C1 (stereo unspecified)	2	97	4	-7	8	-7
Cc1cc(Nc2ncc(Cl)cc2Cl)n[nH]1	2	90	17	-9	54*	1
COc1ccc(NC(=S)Nc2ccc3snnc3c2)cc1	-6	93	5	-2	67*	-12
N/C(=N\OC(=O)c1ccc(Cl)cc1Cl)c1ccccc1	6	72	22	1	82*	3
Cc1ccc(NC(=O)c2ccc(Cn3cc(Br)cn3)o2)cc1	9	98	15	-2	60*	1
Cc1noc(C(=O)Nc2ccc(Cl)cc2)c1Cl	nt	nt	nt	nt	1	nt
Nc1[nH]n(-c2ccccc2)c(=O)c1N=Nc1ccc2c(c1)OCO2	5	nt	10	13	121*	3
CNc1ncnc(Sc2ccc(Cl)cc2)c1[N+](=O)[O-]	4	nt	3	1	-1	-4

High-throughput results from PubChem.
